Consider 13 compounds from ChEMBL document CHEMBL4706762, “Massively Parallel Optimization of the Linker Domain in Small Molecule Dimers Targeting a Toxic r(CUG) Repeat Expansion” (ACS Med Chem Lett, 2021).

Data set [1] can be described thus: Drug localization in nucleus of DM1-patient derived myotubes at 5 uM measured after 24 hrs by live-cell fluorescence microscopy. The data set is classed as ADME, subcellular. Conditions: human, myotube. Summed up:
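DM1 patient myotubes bearing 1300 r(CUG) repeats given 5 μM agent; subcellular localization followed via intrinsic fluorescence of the H RNA-binding modules.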

Data set [2] can be described thus: Cytotoxicity against DM1-patient derived myotubes assessed as change in cellular morphology at 5 uM measured after 48 hrs. As to conditions: human, myotube. The gist of the method:
(§1)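 Cell morphology of DM1 patient-derived myotubes inspected during 48 h splicing treatment at 5 μM; agents altering morphology were re-tested at 1 μM.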

Data set [3] relates to r(CUG) repeat expansion. Briefly: Binding affinity to r(CUG)exp RNA repeat in DM1-patient derived myotubes assessed as improvement in MBNL1 exon 5 splicing defect at 0.2 uM measured after 48 hrs by RT-qPCR analysis relative to control. Conditions: Homo sapiens, Myotube. The gist of the method:
(§2)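 DM1 patient-derived myotubes (1300 r(CUG) repeats) treated 48 h, then MBNL1 exon 5 splicing rescue measured. Single-dose screens at 5 μM or 1 μM, where 1 μM was used if 5 μM altered morphology, n = 3. Dose–response also run, n = 6. SD shown; one-way ANOVA.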
For orientation: Quantitative PCR measures a nucleic acid by following its amplification.

The subject of data set [4] is r(CUG) repeat expansion. As to the kind of experiment: Binding affinity to r(CUG)exp RNA repeat in DM1-patient derived myotubes assessed as improvement in MBNL1 exon 5 splicing defect measured after 48 hrs by RT-qPCR analysis. The data set is classed as tissue-based. Conditions: Homo sapiens, Myotube, dose 0.04-1 µM.
The subject of data set [5] is r(CUG) repeat expansion. As to the kind of experiment: Binding affinity to r(CUG)exp RNA repeat in DM1-patient derived myotubes assessed as improvement in MBNL1 exon 5 splicing defect at 1 uM measured after 48 hrs by RT-qPCR analysis relative to control. As to conditions: Homo sapiens, Myotube. Summed up: as §2
A short description of data set [6]: Cytotoxicity against DM1-patient derived myotubes assessed as change in cellular morphology at 1 uM measured after 48 hrs. As to conditions: human, myotube. The gist of the method: as §1
Data set [7] relates to r(CUG) repeat expansion. Briefly: Binding affinity to r(CUG)exp RNA repeat in DM1-patient derived myotubes assessed as reduction in number of r(CUG)exp-MBNL1 foci at 1 uM measured after 48 hrs by RNA fluorescence in situ hybridization assay. Details: scale not given: the % may be the effect or the level left. As to conditions: Homo sapiens, Myotube. Summed up: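 Nuclear foci counted in DM1 myotubes by confocal imaging: MBNL1 by immunofluorescence, r(CUG)exp by RNA FISH. Foci per nucleus from 40 nuclei per replicate, n = 3; Student's t-test.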

Data set [8] deals with r(CUG) repeat expansion. Briefly: Binding affinity to 5'-biotinylated r(CUG)12 RNA repeat (unknown origin) assessed as disruption of r(CUG)12-His-tagged MBNL1 complex formation preincubated for 15 mins followed by MBNL1 addition and measured after 15 mins by TR-FRET assay. It is filed as nucleic-acid assay. (Time-resolved FRET reads energy transfer from a long-lived donor to a nearby acceptor.)

Data set [9] deals with r(CUG) repeat expansion. As to the kind of experiment: Binding affinity to r(CUG)12 RNA repeat (unknown origin) measured after 10 mins by fluorescence assay. It is filed as nucleic-acid assay.
Data set [10] relates to Myotube. Briefly: Effect on MBNL1 exon 5 splicing in wild type human myotubes at 0.04 to 1 uM measured after 48 hrs by RT-qPCR analysis. It is filed as functional. As to conditions: dose 0.04-1 µM.
For the next data set, the system named is Nucleic Acid. As to the kind of experiment: Binding affinity to r(CG)8 RNA repeat (unknown origin) measured after 10 mins by fluorescence assay. It is filed as nucleic-acid assay.
Data set [11] deals with Myotube. As to the kind of experiment: Effect on DMPK transcription in DM1-patient derived myotubes at 0.04 to 1 uM measured after 48 hrs by RT-qPCR analysis. The data set is classed as functional. As to conditions: Homo sapiens, dose 0.04-1 µM. The gist of the method: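 Transcript levels, either DMPK or r(CUG) repeat-containing mRNAs, quantified by RT-qPCR in treated DM1 myotubes; n = 6, one-way ANOVA.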

Data set [12] relates to Myotube. Briefly: Effect on alternative splicing of MAP4K4 exon 22a in DM1-patient derived myotubes at 0.04 to 1 uM measured after 48 hrs by RT-qPCR analysis. It is filed as functional. As to conditions: Homo sapiens, dose 0.04-1 µM.
Data set [13] concerns r(CUG) repeat expansion. Briefly: Binding affinity to r(CUG)exp RNA repeat in DM1-patient derived myotubes assessed as improvement in MBNL1 exon 5 splicing defect at 5 uM measured after 48 hrs by RT-qPCR analysis relative to control. Conditions: Homo sapiens, Myotube. The gist of the method:
as §2

Activity calls are given as the source filed them. The calls are words filed in the database; no cut-off is given here.

On to `CCCN(CC(=O)N(CCCNC(=O)CCCOc1cccc(-c2nc3ccc(-c4nc5cc(N6CCN(C)CC6)ccc5[nH]4)cc3[nH]2)c1)CC(N)=O)C(=O)CN(CCO)C(=O)CN(CCN)C(=O)CN(CCN1CCOCC1)C(=O)CCCOc1cccc(-c2nc3ccc(-c4nc5cc(N6CCN(C)CC6)ccc5[nH]4)cc3[nH]2)c1`, for which the Drug uptake result in data set [1] was “Active”. Besides, in data set [2], the Activity entry was “Non-Toxic”.

Regarding `CNCCCCN(CC(=O)N(CCC(=O)N1CCCC1)CC(=O)N(CCCNC(=O)CCCOc1cccc(-c2nc3ccc(-c4nc5cc(N6CCN(C)CC6)ccc5[nH]4)cc3[nH]2)c1)CC(N)=O)C(=O)CN(CCO)C(=O)CN(CCC(=O)N1CCCC1)C(=O)CCCOc1cccc(-c2nc3ccc(-c4nc5cc(N6CCN(C)CC6)ccc5[nH]4)cc3[nH]2)c1`, the Drug uptake result in data set [1] is “Active”. The Activity entry in [2] is on record as “Non-Toxic”.

For `COc1ccc(CN(CC(=O)N(CCCNC(=O)CCCOc2cccc(-c3nc4ccc(-c5nc6cc(N7CCN(C)CC7)ccc6[nH]5)cc4[nH]3)c2)CC(N)=O)C(=O)CN(Cc2cccnc2)C(=O)CN(C(=O)CN(C)C(=O)CCCOc2cccc(-c3nc4ccc(-c5nc6cc(N7CCN(C)CC7)ccc6[nH]5)cc4[nH]3)c2)C2CC2)cc1`, the Activity was 2% with r(CUG) repeat expansion [3], “Dose-dependent effect” with r(CUG) repeat expansion [4], “Non-Toxic” in data set [6] and “Toxic” in data set [2]. In [1], the Drug uptake entry is reported as “Active”. Moreover, the outcome in the data set on r(CUG) repeat expansion [5] was Active.

Consider `CNCCCCN(CC(=O)N(CCCNC(=O)CCCOc1cccc(-c2nc3ccc(-c4nc5cc(N6CCN(C)CC6)ccc5[nH]4)cc3[nH]2)c1)CC(N)=O)C(=O)CN(CCCCNC)C(=O)CN(CCO)C(=O)CN(Cc1cccnc1)C(=O)CCCOc1cccc(-c2nc3ccc(-c4nc5cc(N6CCN(C)CC6)ccc5[nH]4)cc3[nH]2)c1`, for which, in data set [1], the Drug uptake result is “Active”. Besides, the Activity entry in data set [2] is reported as “Non-Toxic”.

Regarding `CNCCCCN(CC(=O)N(CCN)CC(=O)N(CCCNC(=O)CCCOc1cccc(-c2nc3ccc(-c4nc5cc(N6CCN(C)CC6)ccc5[nH]4)cc3[nH]2)c1)CC(N)=O)C(=O)CN(Cc1ccccc1)C(=O)CN(C)C(=O)CCCOc1cccc(-c2nc3ccc(-c4nc5cc(N6CCN(C)CC6)ccc5[nH]4)cc3[nH]2)c1`, the Drug uptake result in [1] is “Active”. In data set [2], the Activity result was “Non-Toxic”.

Consider `COCCN(CC(=O)N(CCCNC(=O)CCCOc1cccc(-c2nc3ccc(-c4nc5cc(N6CCN(C)CC6)ccc5[nH]4)cc3[nH]2)c1)CC(N)=O)C(=O)CN(CCN)C(=O)CN(Cc1ccc(OC)cc1)C(=O)CN(CCN)C(=O)CCCOc1cccc(-c2nc3ccc(-c4nc5cc(N6CCN(C)CC6)ccc5[nH]4)cc3[nH]2)c1`, for which the Drug uptake entry in data set [1] is given as “Active”. Also, the Activity entry in data set [2] is “Non-Toxic”.

Consider `CNCCCCN(CC(=O)N(CC(=O)N(CCCNC(=O)CCCOc1cccc(-c2nc3ccc(-c4nc5cc(N6CCN(C)CC6)ccc5[nH]4)cc3[nH]2)c1)CC(N)=O)C1CC1)C(=O)CN(CCOC)C(=O)CN(CCO)C(=O)CCCOc1cccc(-c2nc3ccc(-c4nc5cc(N6CCN(C)CC6)ccc5[nH]4)cc3[nH]2)c1`, for which, in data set [1], the Drug uptake result is listed as “Active”. In data set [2], the Activity result is “Non-Toxic”.

`CNCCCCN(CC(=O)N(CCN)CC(=O)N(CCCNC(=O)CCCOc1cccc(-c2nc3ccc(-c4nc5cc(N6CCN(C)CC6)ccc5[nH]4)cc3[nH]2)c1)CC(N)=O)C(=O)CN(C)C(=O)CN(CCCn1ccnc1)C(=O)CCCOc1cccc(-c2nc3ccc(-c4nc5cc(N6CCN(C)CC6)ccc5[nH]4)cc3[nH]2)c1`: the Activity in the data set with r(CUG) repeat expansion [7] was 20%; in the data set on r(CUG) repeat expansion [3], 7%; in the data set on r(CUG) repeat expansion [4] it was “Dose-dependent effect”; in data set [6], “Non-Toxic”; in data set [2], “Toxic”. At r(CUG) repeat expansion [8], the IC50 (commonly the concentration at which inhibition is half-maximal) was determined as 2.8 µM. The Drug uptake result in data set [1] is listed as “Active”. Also, on r(CUG) repeat expansion [9], the EC50 – broadly, the concentration that produces a half-maximal response – is 106 nM. The outcome in the data set on Myotube [10], in the data set on Nucleic Acid, in the data set on Myotube [11] and in the data set on Myotube [12] was inactive. Besides, in the data set on r(CUG) repeat expansion [5], the result was Active.

As to `CCCN(CC(=O)N(CCC)CC(=O)N(CCC)CC(=O)N(CCC)CC(=O)N(CC(N)=O)Cc1cn(CCCNC(=O)CCCOc2ccc(-c3nc4ccc(-c5nc6cc(N7CCN(C)CC7)ccc6[nH]5)cc4[nH]3)cc2)nn1)C(=O)CNCc1cn(CCCNC(=O)CCCOc2cccc(-c3nc4ccc(-c5nc6cc(N7CCN(C)CC7)ccc6[nH]5)cc4[nH]3)c2)nn1`, the IC50 at r(CUG) repeat expansion [8] turned out to be 32.2 µM. In addition, the Drug uptake result in [1] is on record as “Active”. This compound also had an EC50 on r(CUG) repeat expansion [9] of 1140 nM. Besides, in the data set with r(CUG) repeat expansion [13], the Activity was 30%. In addition, the result with r(CUG) repeat expansion [5] was inactive.

As for `CNCCCCN(CC(=O)N(CCCNC(=O)CCCOc1cccc(-c2nc3ccc(-c4nc5cc(N6CCN(C)CC6)ccc5[nH]4)cc3[nH]2)c1)CC(N)=O)C(=O)CN(Cc1ccc(OC)cc1)C(=O)CN(CCCCNC)C(=O)CN(C(=O)CCCOc1cccc(-c2nc3ccc(-c4nc5cc(N6CCN(C)CC6)ccc5[nH]4)cc3[nH]2)c1)C1CCCCC1`, in [1], the Drug uptake entry is reported as “Active”. Further, in the data set on r(CUG) repeat expansion [5], the result was inactive. For the same compound, the Activity result is given as “Non-Toxic” in data set [6] and “Toxic” in [2].

Regarding `CCCN(CC(=O)N(CCCCNC)CC(=O)N(C)CC(=O)N(CCCNC(=O)CCCOc1cccc(-c2nc3ccc(-c4nc5cc(N6CCN(C)CC6)ccc5[nH]4)cc3[nH]2)c1)CC(N)=O)C(=O)CN(CCO)C(=O)CCCOc1cccc(-c2nc3ccc(-c4nc5cc(N6CCN(C)CC6)ccc5[nH]4)cc3[nH]2)c1`, the Drug uptake entry in data set [1] is reported as “Active”. Further, in data set [2], the Activity entry is “Non-Toxic”.

With `CNCCCCN(CC(=O)N(CCCCNC)CC(=O)N(CCN)CC(=O)N(CCCNC(=O)CCCOc1cccc(-c2nc3ccc(-c4nc5cc(N6CCN(C)CC6)ccc5[nH]4)cc3[nH]2)c1)CC(N)=O)C(=O)CN(C)C(=O)CCCOc1cccc(-c2nc3ccc(-c4nc5cc(N6CCN(C)CC6)ccc5[nH]4)cc3[nH]2)c1`, in data set [1], the Drug uptake entry was “Active”. For the same compound, in the data set with r(CUG) repeat expansion [5], the outcome was Active. Besides, the figures for the Activity result in data set [6] and in [2] were “Non-Toxic” and “Toxic”, respectively.

As to `CNCCCCN(CC(=O)N(CC(=O)N(CC(=O)N(CCO)CC(=O)N(CCCNC(=O)CCCOc1cccc(-c2nc3ccc(-c4nc5cc(N6CCN(C)CC6)ccc5[nH]4)cc3[nH]2)c1)CC(N)=O)C1CCCCC1)Cc1cccnc1)C(=O)CCCOc1cccc(-c2nc3ccc(-c4nc5cc(N6CCN(C)CC6)ccc5[nH]4)cc3[nH]2)c1`, the Drug uptake entry in data set [1] is “Active”. Further, the Activity entry in [2] was “Non-Toxic”.
